# Assay results: ChEMBL document CHEMBL1765051 (J Med Chem, 2011)
# Columns and labels:
# [1] = tested on: Human immunodeficiency virus 2; assay: Antiviral activity against wild type HIV2 infected in human CEM cells assessed as inhibition of syncytia formation; format: functional, organism-based; settings: Human immunodeficiency virus 2, CCRF-CEM
# [2] = tested on: Human immunodeficiency virus 1; assay: Antiviral activity against wild type HIV1 infected in human CEM cells assessed as inhibition of syncytia formation; format: functional, organism-based; settings: Human immunodeficiency virus 1, CCRF-CEM
# [3] = tested on: Human immunodeficiency virus 1; assay: Ratio of EC50 for HIV1 3B harboring reverse transcriptase Y188L mutant to EC50 for wild type HIV1 3B; format: functional
# [4] = tested on: Human immunodeficiency virus 1; assay: Antiviral activity against HIV1 3B harboring reverse transcriptase E138K mutant infected in human CEM cells assessed as inhibition of syncytia formation; format: functional, organism-based; settings: Human immunodeficiency virus 1, 3B, CCRF-CEM
# [5] = tested on: Human immunodeficiency virus 1; assay: Ratio of EC50 for HIV1 3B harboring reverse transcriptase G190E mutant to EC50 for wild type HIV1 3B; format: functional
# [6] = biological target: Human immunodeficiency virus type 1 reverse transcriptase (Human immunodeficiency virus 1, UniProt Q72547, E138K); assay: Inhibition of HIV-1 reverse transcriptase E138K mutant-mediated polymerization reaction after 30 mins
# Outline: (§1)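 Recombinant mutant HIV-1 RT started reactions containing 50 mM Tris-HCl pH 7.8, 5 mM DTT, 300 mM glutathione, 0.5 mM EDTA, 150 mM KCl, 5 mM MgCl2, BSA, 0.06% Triton X-100, 2.8 μM [3H]dGTP, 0.1 mM poly(rC)/oligo(dG) and varying compound. Incubated 30 min at 37°C, stopped with yeast RNA/pyrophosphate/TCA, acid-insoluble radioactivity counted; IC50 = 50% polymerization inhibition; mean ± SD, ≥2 independent experiments.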
# [7] = tested on: Human immunodeficiency virus 1; assay: Ratio of EC50 for HIV1 3B harboring reverse transcriptase Y181C mutant to EC50 for wild type HIV1 3B; format: functional
# [8] = tested on: Human immunodeficiency virus 1; assay: Antiviral activity against wild type HIV1 3B infected in human CEM cells assessed as inhibition of syncytia formation; format: functional, organism-based; settings: Human immunodeficiency virus 1, 3B, CCRF-CEM
# [9] = tested on: Human immunodeficiency virus 1; assay: Antiviral activity against HIV1 3B harboring reverse transcriptase V106A mutant infected in human CEM cells assessed as inhibition of syncytia formation; format: functional, organism-based; settings: Human immunodeficiency virus 1, 3B, CCRF-CEM
# [10] = tested on: Human immunodeficiency virus 1; assay: Antiviral activity against HIV1 3B harboring reverse transcriptase Y188L mutant infected in human CEM cells assessed as inhibition of syncytia formation; format: functional, organism-based; settings: Human immunodeficiency virus 1, 3B, CCRF-CEM
# [11] = tested on: Human immunodeficiency virus 1; assay: Ratio of EC50 for HIV1 3B harboring reverse transcriptase K103N mutant to EC50 for wild type HIV1 3B; format: functional
# [12] = tested on: Human immunodeficiency virus 1; assay: Ratio of EC50 for HIV1 3B harboring reverse transcriptase L100I mutant to EC50 for wild type HIV1 3B; format: functional
# [13] = biological target: Human immunodeficiency virus type 1 reverse transcriptase (Human immunodeficiency virus 1, UniProt Q72547, K101E); assay: Inhibition of HIV-1 reverse transcriptase K101E mutant-mediated polymerization reaction after 30 mins; outline: as §1
# [14] = tested on: Human immunodeficiency virus 1; assay: Antiviral activity against HIV1 3B harboring reverse transcriptase Y181I mutant infected in human CEM cells assessed as inhibition of syncytia formation; format: functional, organism-based; settings: Human immunodeficiency virus 1, 3B, CCRF-CEM
# [15] = tested on: Human immunodeficiency virus 1; assay: Antiviral activity against HIV1 3B harboring reverse transcriptase V179N mutant infected in human CEM cells assessed as inhibition of syncytia formation; format: functional, organism-based; settings: Human immunodeficiency virus 1, 3B, CCRF-CEM
# [16] = tested on: Human immunodeficiency virus 1; assay: Antiviral activity against HIV1 3B harboring reverse transcriptase L100I mutant infected in human CEM cells assessed as inhibition of syncytia formation; format: functional, organism-based; settings: Human immunodeficiency virus 1, 3B, CCRF-CEM
# [17] = tested on: Human immunodeficiency virus 1; assay: Ratio of EC50 for HIV1 3B harboring reverse transcriptase E138K mutant to EC50 for wild type HIV1 3B; format: functional
# [18] = tested on: Human immunodeficiency virus 1; assay: Antiviral activity against HIV1 3B harboring reverse transcriptase Y188H mutant infected in human CEM cells assessed as inhibition of syncytia formation; format: functional, organism-based; settings: Human immunodeficiency virus 1, 3B, CCRF-CEM
# [19] = tested on: Human immunodeficiency virus 1; assay: Antiviral activity against HIV1 3B harboring reverse transcriptase Y181C mutant infected in human CEM cells assessed as inhibition of syncytia formation; format: functional, organism-based; settings: Human immunodeficiency virus 1, 3B, CCRF-CEM
# [20] = tested on: Human immunodeficiency virus 1; assay: Ratio of EC50 for HIV1 3B harboring reverse transcriptase Y188H mutant to EC50 for wild type HIV1 3B; format: functional
# [21] = tested on: Human immunodeficiency virus 1; assay: Ratio of EC50 for HIV1 3B harboring reverse transcriptase N136A/Q/K mutant to EC50 for wild type HIV1 3B; format: functional
# [22] = tested on: Human immunodeficiency virus 1; assay: Ratio of EC50 for HIV1 3B harboring reverse transcriptase V106A mutant to EC50 for wild type HIV1 3B; format: functional
# [23] = tested on: Human immunodeficiency virus 1; assay: Antiviral activity against HIV1 3B harboring reverse transcriptase N136A/Q/K mutant infected in human CEM cells assessed as inhibition of syncytia formation; format: functional, organism-based; settings: Human immunodeficiency virus 1, 3B, CCRF-CEM
# [24] = tested on: Human immunodeficiency virus 1; assay: Antiviral activity against HIV1 3B harboring reverse transcriptase K103N mutant infected in human CEM cells assessed as inhibition of syncytia formation; format: functional, organism-based; settings: Human immunodeficiency virus 1, 3B, CCRF-CEM
# [25] = tested on: Human immunodeficiency virus 1; assay: Antiviral activity against HIV1 3B harboring reverse transcriptase E138D mutant infected in human CEM cells assessed as inhibition of syncytia formation; format: functional, organism-based; settings: Human immunodeficiency virus 1, 3B, CCRF-CEM
# [26] = Inhibition of HIV-1 reverse transcriptase […] and E138K mutant-mediated polymerization reaction after 30 mins; parameters: species or system Human immunodeficiency virus 1; outline: as §1
# [27] = tested on: Human immunodeficiency virus 1; assay: Antiviral activity against HIV1 3B harboring reverse transcriptase G190E mutant infected in human CEM cells assessed as inhibition of syncytia formation; format: functional, organism-based; settings: Human immunodeficiency virus 1, 3B, CCRF-CEM
# [28] = tested on: Human immunodeficiency virus 1; assay: Ratio of EC50 for HIV1 3B harboring reverse transcriptase Y181I mutant to EC50 for wild type HIV1 3B; format: functional
# [29] = biological target: Human immunodeficiency virus type 1 reverse transcriptase (Human immunodeficiency virus 1, UniProt Q72547); assay: Inhibition of wild type HIV-1 reverse transcriptase-mediated polymerization reaction after 30 mins
structure (smiles),measurement,setting,value
CC(C)(C)[Si](C)(C)OC[C@H]1O[C@@H](n2cnc3c(N)ncnc32)[C@H](O[Si](C)(C)C(C)(C)C)[C@]12OS(=O)(=O)C=C2N,EC50,[1],> 10000 nM
same,EC50,[2],50 nM
Cn1cnc2c(ncn2[C@@H]2O[C@H](CO[Si](C)(C)C(C)(C)C)[C@@]3(OS(=O)(=O)C=C3N)[C@H]2O[Si](C)(C)C(C)(C)C)c1=O,EC50,[1],> 150000 nM
same,EC50,[2],60 nM
CNC(=O)c1cnnn1[C@@H]1O[C@H](CO[Si](C)(C)C(C)(C)C)[C@@]2(OS(=O)(=O)C=C2N)[C@H]1O[Si](C)(C)C(C)(C)C,EC50,[1],> 7000 nM
same,EC50,[2],80 nM
Cc1cn([C@@H]2O[C@H](CO[Si](C)(C)C(C)(C)C)[C@@]3(NS(=O)(=O)N=C3N)[C@H]2O[Si](C)(C)C(C)(C)C)c(=O)n(C)c1=O,EC50,[1],> 7000 nM
same,EC50,[2],5300 nM
Cc1cn([C@@H]2O[C@H](CO[Si](C)(C)C(C)(C)C)[C@@]3(OS(=O)(=O)C=C3N)[C@H]2O[Si](C)(C)C(C)(C)C)c(=O)n(C)c1=O,Ratio EC50,[3],30
same,EC50,[4],> 3 µg/mL
same,Ratio EC50,[5],30
same,IC50,[6],> 166000 nM
same,Ratio EC50,[7],30
same,EC50,[8],0.03 µg/mL
same,EC50,[9],1.9 µg/mL
same,EC50,[10],> 10 µg/mL
same,Ratio EC50,[11],7
same,Ratio EC50,[12],7
same,IC50,[13],> 166000 nM
same,EC50,[14],> 10 µg/mL
same,EC50,[15],0.22 µg/mL
same,EC50,[16],0.07 µg/mL
same,EC50,[1],> 250000 nM
same,Ratio EC50,[17],30
same,EC50,[18],> 3.3 µg/mL
same,EC50,[19],2 µg/mL
same,EC50,[2],40 nM
same,Ratio EC50,[20],30
same,Ratio EC50,[21],30
same,Ratio EC50,[22],30
same,EC50,[23],> 50 µg/mL
same,EC50,[24],0.23 µg/mL
same,EC50,[25],0.01 µg/mL
same,IC50,[26],> 100 µg/mL
same,EC50,[27],> 10 µg/mL
same,Ratio EC50,[28],30
same,IC50,[29],2400 nM
CNC(=O)CCCCn1c(=O)c(C)cn([C@@H]2O[C@H](CO[Si](C)(C)C(C)(C)C)[C@@]3(OS(=O)(=O)C=C3N)[C@H]2O[Si](C)(C)C(C)(C)C)c1=O,EC50,[1],> 10000 nM
Nc1nc2c(ncn2[C@H]2CC[C@@H](COP(=O)(O)OP(=O)(O)OP(=O)(O)O)O2)c(=O)[nH]1 [DIDEOXY GUANOSINE TRIPHOSPHATE],IC50,[6],224 nM
same,IC50,[13],244 nM
same,IC50,[26],0.14 µg/mL
same,IC50,[29],224 nM
